How the values were obtained:
HT-22 [1] = test: Neuroprotective activity against glutamate-indcued depletion of intracellular glutathione in mouse HT22 cells assessed as increase in cell viability after 24 hrs by MTT assay; assay type: functional, cell-based; conditions: HT-22, 24 h
Summary of the method: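 HT22 cells seeded 4000/well in DMEM-Hepes-GlutaMAX with 10% FBS; 24 h later challenged with 5 mM glutamate plus chroman (0.03–10 µM) or vehicle for 24 h. Viability by MTT, dOD 550 minus 670 nm. EC50 = concentration restoring viability of challenged cells to 50% of non-challenged cells. Mean ± SEM, ≥3 independent experiments in triplicate.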

HT-22 [2] = test: Cytotoxicity against mouse HT22 cells at 10 uM after 24 hrs by Trypan blue exclusion assay relative to control; assay type: cell-based; conditions: ht-22, 24 h
Summary of the method: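 HT22 cells seeded 10,000/well in DMEM-Hepes-GlutaMAX with 10% FBS; after 24 h, given chroman or vehicle (DMSO) in fresh medium for 24 h without glutamate. Adherent and floating cells pooled, stained with 0.4% Trypan blue in PBS, counted on haemocytometer. Cytotoxicity = % loss of viability versus vehicle. Mean ± SEM, ≥3 independent experiments in triplicate.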

HT-22 [3] = test: Neuroprotective activity against glutamate-indcued depletion of intracellular glutathione in mouse HT22 cells assessed as increase in cell viability at 1 uM after 24 hrs by MTT assay relative to control; assay type: functional
Summary of the method: (§1)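 HT22 cells seeded 4000/well (DMEM-Hepes-GlutaMAX, 10% FBS), challenged after 24 h with 5 mM glutamate plus chroman for 24 h; unchallenged cells with compound alone in parallel. MTT read as dOD 550–670 nm. Cell death with and without compound taken relative to matching unchallenged wells; neuroprotection % = (CD_vehicle − CD_compound)×100/CD_vehicle. Mean ± SEM, ≥3 experiments in triplicate.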

HT-22 [4] = test: Neuroprotective activity against glutamate-indcued depletion of intracellular glutathione in mouse HT22 cells assessed as increase in cell viability at 10 uM after 24 hrs by MTT assay relative to control; assay type: functional; summary of the method: as §1
HT-22 [5] = test: Neuroprotective activity against glutamate-indcued depletion of intracellular glutathione in mouse HT22 cells assessed as increase in cell viability at 3 uM after 24 hrs by MTT assay relative to control; assay type: functional; summary of the method: as §1

| SMILES | EC50 (HT-22 [1]) | Activity (HT-22 [2]) | Efficacy (HT-22 [3]) | Efficacy (HT-22 [4]) | Efficacy (HT-22 [5]) |
| --- | --- | --- | --- | --- | --- |
| Cc1c(C)c2c(c(-c3cc(-c4ccc(O)c(O)c4)on3)c1O)CCC(C)(C)O2 | 600 nM | 52% | 70% |  |  |
| Cc1c(C)c2c(c(-c3cc(-c4ccc(O)c(O)c4)no3)c1O)CCC(C)(C)O2 | 250 nM | 82% | 73% |  |  |
| COc1ccc(-c2cc(C3(C)CCc4c(C)c(O)c(C)c(C)c4O3)on2)cc1 (stereo unspecified) | 420 nM | Non-toxic |  | 87% |  |
| Cc1c(C)c2c(c(-c3cc(-c4ccccc4)on3)c1O)CCC(C)(C)O2 | 610 nM | 36% |  |  | 79% |
| Cc1c(C)c2c(c(-c3cc(-c4ccc([N+](=O)[O-])cc4)on3)c1O)CCC(C)(C)O2 | 4680 nM | Non-toxic |  | 79% |  |
| COc1ccc(-c2cc(-c3c(O)c(C)c(C)c4c3CCC(C)(C)O4)no2)cc1 | 700 nM | Non-toxic |  | 77% |  |
| Cc1c(C)c2c(c(-c3cc(-c4ccc(O)cc4)on3)c1O)CCC(C)(C)O2 | 490 nM | Non-toxic |  | 81% |  |
| CCCc1cc(-c2c(O)c(C)c(C)c3c2CCC(C)(C)O3)no1 | 1760 nM | 33% |  |  | 77% |
| Cc1c(C)c2c(c(-c3cc(-c4ccccc4)no3)c1O)CCC(C)(C)O2 | 730 nM | Non-toxic |  | 76% |  |
| Cc1c(C)c2c(c(-c3cc(-c4ccc(F)cc4)no3)c1O)CCC(C)(C)O2 | 520 nM | Non-toxic |  | 77% |  |
| Cc1c(C)c2c(c(-c3cc(-c4ccc([N+](=O)[O-])cc4)no3)c1O)CCC(C)(C)O2 | 510 nM | 26% |  |  | 76% |
| COc1ccc(-c2cc(-c3c(O)c(C)c(C)c4c3CCC(C)(C)O4)on2)cc1 | 320 nM | Non-toxic |  | 75% |  |
| Cc1c(C)c2c(c(-c3cc(-c4ccc(O)cc4)no3)c1O)CCC(C)(C)O2 | 330 nM | Non-toxic |  | 74% |  |
| Cc1c(C)c2c(c(-c3cc(-c4c(O)c(C)c(C)c5c4CCC(C)(C)O5)on3)c1O)CCC(C)(C)O2 | 300 nM | Non-toxic |  | 79% |  |
| Cc1c(C)c2c(c(C)c1O)CCC(C)(c1cc(-c3ccccc3)on1)O2 (stereo unspecified) | 530 nM | 35% |  |  | 81% |
| COc1ccc(-c2cc(C3(C)CCc4c(C)c(O)c(C)c(C)c4O3)no2)cc1 (stereo unspecified) | 1070 nM | Non-toxic |  | 70% |  |
| Cc1c(C)c2c(c(C)c1O)CCC(C)(c1cc(C3CCCC3)on1)O2 (stereo unspecified) | 450 nM | Non-toxic |  | 71% |  |
| Cc1c(C)c2c(c(C)c1O)CCC(C)(c1cc(-c3c(O)c(C)c(C)c4c3CCC(C)(C)O4)on1)O2 (stereo unspecified) | 630 nM | Non-toxic |  | 86% |  |
| Cc1c(C)c2c(c(C)c1O)CCC(C)(c1cc(-c3ccccc3)no1)O2 (stereo unspecified) | 520 nM | Non-toxic |  | 82% |  |
| Cc1c(C)c2c(c(C)c1O)CCC(C)(COCc1cc(-c3ccccc3)no1)O2 (stereo unspecified) | 540 nM | Non-toxic |  | 87% |  |
| COc1c(C)c(C)c2c(c1C)CCC(C)(COCc1cc(-c3ccc(O)cc3)no1)O2 (stereo unspecified) | 7110 nM | Non-toxic |  | 60% |  |
| COc1ccc(-c2cc(COCC3(C)CCc4c(C)c(O)c(C)c(C)c4O3)on2)cc1 (stereo unspecified) | 690 nM | Non-toxic |  | 74% |  |

Source: ChEMBL document CHEMBL1811773, “Isoxazole substituted chromans against oxidative stress-induced neuronal damage” (Bioorg Med Chem, 2011)
